The target of one experiment is human GPR68 (Homo sapiens, UniProt Q15743). Kind of experiment: GloSensor cAMP assay, proton-mediated Gs-cAMP production at human GPR68.
Sequence of human GPR68 (Q15743 whole entry): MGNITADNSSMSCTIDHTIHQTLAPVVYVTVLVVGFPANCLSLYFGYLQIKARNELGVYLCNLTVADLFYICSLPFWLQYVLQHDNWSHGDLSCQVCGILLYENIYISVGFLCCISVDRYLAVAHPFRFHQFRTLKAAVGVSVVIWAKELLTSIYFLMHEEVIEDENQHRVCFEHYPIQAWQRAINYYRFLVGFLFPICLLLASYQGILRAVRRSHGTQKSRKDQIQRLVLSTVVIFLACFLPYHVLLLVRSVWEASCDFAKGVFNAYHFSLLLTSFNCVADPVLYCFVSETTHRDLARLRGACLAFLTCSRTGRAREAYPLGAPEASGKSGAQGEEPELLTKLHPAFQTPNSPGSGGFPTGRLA
Conditions: not given
Format: cell-based. In short, it runs like this: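 HEK293T cells were transiently transfected with receptor and GloSensor cAMP plasmids, overnight (16–20 h). Cells were plated on poly-L-Lys in DMEM + 1% dFBS for 6–24 h, then loaded with 3.5 mM luciferin (HBSS, 20 mM TAPS, pH 8.40) for 1 h at 37 °C. Drug was applied in Ca/Mg-free HBSS pH buffers (MES 5.60–6.70, HEPES 6.80–8.20, TAPS 8.30–8.60) with 10 μM Ro 20-1724. Luminescence was read at 20–30 min.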
Turning to `Nc1nc(NCc2cccc(F)c2)nc(-c2ccccc2CO)n1` [Compound 42, (2-(4-Amino-6-((3-fluorobenzyl)amino)-1,3,5-triazin-2-yl)-phenyl)methanol], the Kb is 30.2 µM.
Same read-out and setting: to `Nc1nc(NCc2ccc(F)cc2)nc(-c2ccccc2CO)n1` [Compound 43, (2-(4-Amino-6-((4-fluorobenzyl)amino)-1,3,5-triazin-2-yl)-phenyl)methanol] belongs 107 µM.
The same measure, in the same setting: to `Nc1nc(NCc2ccccc2Cl)nc(-c2ccccc2CO)n1` [Compound 44, (2-(4-Amino-6-((2-chlorobenzyl)amino)-1,3,5-triazin-2-yl)-phenyl)methanol] belongs 8.51 µM; to `Nc1nc(NCc2cccc(Cl)c2)nc(-c2ccccc2CO)n1` [Compound 45, (2-(4-Amino-6-((3-chlorobenzyl)amino)-1,3,5-triazin-2-yl)-phenyl)methanol], 10.7 µM; to `Nc1nc(NCc2ccccc2C(F)(F)F)nc(-c2ccccc2CO)n1` [Compound 47, (2-(4-Amino-6-((2-(trifluoromethyl)benzyl)amino)-1,3,5-triazin-2-yl)phenyl)methanol], 8.91 µM.
The same measure, in the same setting: the value for `Nc1nc(NCc2cccc(C(F)(F)F)c2)nc(-c2ccccc2CO)n1` [Compound 48, (2-(4-Amino-6-((3-(trifluoromethyl)benzyl)amino)-1,3,5-triazin-2-yl)phenyl)methanol] was 7.76 µM; that for `Nc1nc(NCc2ccc(C(F)(F)F)cc2)nc(-c2ccccc2CO)n1` [Compound 49, (2-(4-Amino-6-((4-(trifluoromethyl)benzyl)amino)-1,3,5-triazin-2-yl)phenyl)methanol] was 9.33 µM; that for `Cc1ccccc1CNc1nc(N)nc(-c2ccccc2CO)n1` [Compound 50, (2-(4-Amino-6-((2-methylbenzyl)amino)-1,3,5-triazin-2-yl)-phenyl)methanol] was 20 µM.
For the compound `Cc1cccc(CNc2nc(N)nc(-c3ccccc3CO)n2)c1` [Compound 51, (2-(4-Amino-6-((3-methylbenzyl)amino)-1,3,5-triazin-2-yl)-phenyl)methanol], the Kb is 39.8 µM.
On the same count and under the same terms, the value for `Cc1ccc(CNc2nc(N)nc(-c3ccccc3CO)n2)cc1` [Compound 52, (2-(4-Amino-6-((4-methylbenzyl)amino)-1,3,5-triazin-2-yl)-phenyl)methanol] was 41.7 µM.

Still in this experiment, the particulars now being: affinity cooperativity; human GPR68, HEK293T, Gs-cAMP; mean ± SEM.
Take `Nc1cc(-c2ccccc2CO)nc(NCc2ccccc2)n1` [Compound 10, (2-(6-Amino-2-(benzylamino)pyrimidin-4-yl)phenyl)methanol]: the “Log (α)” value is on record as “Weak PAM”.
The same measure, in the same setting: the value for `Nc1nc(NCc2ccccc2)nc(-c2ccccc2)n1` [Compound 13, N^2-Benzyl-6-phenyl-1,3,5-triazine-2,4-diamine] was “Inactive”.
With `Cc1ccccc1-c1nc(N)nc(NCc2ccccc2)n1` [Compound 14, N^2-Benzyl-6-(o-tolyl)-1,3,5-triazine-2,4-diamine], the “Log (α)” value was “Weak PAM”.
Same read-out and setting: the value for `CC(=O)c1ccccc1-c1nc(N)nc(NCc2ccccc2)n1` [Compound 15, 1-(2-(4-Amino-6-(benzylamino)-1,3,5-triazin-2-yl)phenyl)ethan-1-one] was “Weak PAM”.
For the compound `CC(O)c1ccccc1-c1nc(N)nc(NCc2ccccc2)n1` (stereo not shown) [Compound 16, 1-(2-(4-Amino-6-(benzylamino)-1,3,5-triazin-2-yl)phenyl)ethan-1-ol], the “Log (α)” value is recorded as “Weak PAM”.
Still for that read-out and setting: the value for `CNCc1ccccc1-c1nc(N)nc(NCc2ccccc2)n1` [Compound 19, N^2-Benzyl-6-(2-((methylamino)methyl)phenyl)-1,3,5-triazine-2,4-diamine] was “Weak PAM”; that for `COc1cccc(CO)c1-c1nc(N)nc(NCc2ccccc2)n1` [Compound 32, (2-(4-Amino-6-(benzylamino)-1,3,5-triazin-2-yl)-3-methoxyphenyl)methanol] was “Weak PAM”.

The experiment is the same for the next values; noted with them: allosteric binding affinity from functional assay; human GPR68; mean ± SEM.
For `Nc1cc(-c2ccccc2CO)nc(NCc2ccccc2)n1` [Compound 10, (2-(6-Amino-2-(benzylamino)pyrimidin-4-yl)phenyl)methanol], the “−Log (KB)” value was “Weak PAM”.
The same measure, in the same setting: to `Nc1nc(NCc2ccccc2)nc(-c2ccccc2)n1` [Compound 13, N^2-Benzyl-6-phenyl-1,3,5-triazine-2,4-diamine] belongs “Inactive”; to `Cc1ccccc1-c1nc(N)nc(NCc2ccccc2)n1` [Compound 14, N^2-Benzyl-6-(o-tolyl)-1,3,5-triazine-2,4-diamine], “Weak PAM”.
With `CC(=O)c1ccccc1-c1nc(N)nc(NCc2ccccc2)n1` [Compound 15, 1-(2-(4-Amino-6-(benzylamino)-1,3,5-triazin-2-yl)phenyl)ethan-1-one], the “−Log (KB)” value is “Weak PAM”.
Still for that read-out and setting: to `CC(O)c1ccccc1-c1nc(N)nc(NCc2ccccc2)n1` (stereo not shown) [Compound 16, 1-(2-(4-Amino-6-(benzylamino)-1,3,5-triazin-2-yl)phenyl)ethan-1-ol] belongs “Weak PAM”; to `CNCc1ccccc1-c1nc(N)nc(NCc2ccccc2)n1` [Compound 19, N^2-Benzyl-6-(2-((methylamino)methyl)phenyl)-1,3,5-triazine-2,4-diamine], “Weak PAM”; to `COc1cccc(CO)c1-c1nc(N)nc(NCc2ccccc2)n1` [Compound 32, (2-(4-Amino-6-(benzylamino)-1,3,5-triazin-2-yl)-3-methoxyphenyl)methanol], “Weak PAM”.

Staying with this experiment, now noted: allosteric index; human GPR68; mean ± SEM.
In the case of `Nc1cc(-c2ccccc2CO)nc(NCc2ccccc2)n1` [Compound 10, (2-(6-Amino-2-(benzylamino)pyrimidin-4-yl)phenyl)methanol], the “Log (αβ/KB)” value was “Weak PAM”.
Same read-out and setting: to `Nc1nc(NCc2ccccc2)nc(-c2ccccc2)n1` [Compound 13, N^2-Benzyl-6-phenyl-1,3,5-triazine-2,4-diamine] belongs “Inactive”.
Turning to `Cc1ccccc1-c1nc(N)nc(NCc2ccccc2)n1` [Compound 14, N^2-Benzyl-6-(o-tolyl)-1,3,5-triazine-2,4-diamine], the “Log (αβ/KB)” value is “Weak PAM”.
On the same count and under the same terms, the value for `CC(=O)c1ccccc1-c1nc(N)nc(NCc2ccccc2)n1` [Compound 15, 1-(2-(4-Amino-6-(benzylamino)-1,3,5-triazin-2-yl)phenyl)ethan-1-one] was “Weak PAM”.
The same measure, in the same setting: the value for `CC(O)c1ccccc1-c1nc(N)nc(NCc2ccccc2)n1` (stereo not shown) [Compound 16, 1-(2-(4-Amino-6-(benzylamino)-1,3,5-triazin-2-yl)phenyl)ethan-1-ol] was “Weak PAM”; that for `CNCc1ccccc1-c1nc(N)nc(NCc2ccccc2)n1` [Compound 19, N^2-Benzyl-6-(2-((methylamino)methyl)phenyl)-1,3,5-triazine-2,4-diamine] was “Weak PAM”.
Same read-out and setting: the value for `COc1cccc(CO)c1-c1nc(N)nc(NCc2ccccc2)n1` [Compound 32, (2-(4-Amino-6-(benzylamino)-1,3,5-triazin-2-yl)-3-methoxyphenyl)methanol] was “Weak PAM”.

Staying with this experiment, now noted: difference of Log(αβ/KB) from that of 1; human GPR68.
Consider `Nc1cc(-c2ccccc2CO)nc(NCc2ccccc2)n1` [Compound 10, (2-(6-Amino-2-(benzylamino)pyrimidin-4-yl)phenyl)methanol], for which the Δ entry is “Weak PAM”.
In the case of `Nc1nc(NCc2ccccc2)nc(-c2ccccc2)n1` [Compound 13, N^2-Benzyl-6-phenyl-1,3,5-triazine-2,4-diamine], the Δ result is “Inactive”.
On the same count and under the same terms, the value for `Cc1ccccc1-c1nc(N)nc(NCc2ccccc2)n1` [Compound 14, N^2-Benzyl-6-(o-tolyl)-1,3,5-triazine-2,4-diamine] was “Weak PAM”; that for `CC(=O)c1ccccc1-c1nc(N)nc(NCc2ccccc2)n1` [Compound 15, 1-(2-(4-Amino-6-(benzylamino)-1,3,5-triazin-2-yl)phenyl)ethan-1-one] was “Weak PAM”; that for `CC(O)c1ccccc1-c1nc(N)nc(NCc2ccccc2)n1` (stereo not shown) [Compound 16, 1-(2-(4-Amino-6-(benzylamino)-1,3,5-triazin-2-yl)phenyl)ethan-1-ol] was “Weak PAM”.
The same measure, in the same setting: the value for `CNCc1ccccc1-c1nc(N)nc(NCc2ccccc2)n1` [Compound 19, N^2-Benzyl-6-(2-((methylamino)methyl)phenyl)-1,3,5-triazine-2,4-diamine] was “Weak PAM”.
On to `COc1cccc(CO)c1-c1nc(N)nc(NCc2ccccc2)n1` [Compound 32, (2-(4-Amino-6-(benzylamino)-1,3,5-triazin-2-yl)-3-methoxyphenyl)methanol], for which the Δ result is recorded as “Weak PAM”.
The same measure, in the same setting: to `Nc1nc(NCc2cccc(F)c2)nc(-c2ccccc2CO)n1` [Compound 42, (2-(4-Amino-6-((3-fluorobenzyl)amino)-1,3,5-triazin-2-yl)-phenyl)methanol] belongs 0.24; to `Nc1nc(NCc2ccc(F)cc2)nc(-c2ccccc2CO)n1` [Compound 43, (2-(4-Amino-6-((4-fluorobenzyl)amino)-1,3,5-triazin-2-yl)-phenyl)methanol], 0.11; to `Nc1nc(NCc2ccccc2Cl)nc(-c2ccccc2CO)n1` [Compound 44, (2-(4-Amino-6-((2-chlorobenzyl)amino)-1,3,5-triazin-2-yl)-phenyl)methanol], 0.63.
Take `Nc1nc(NCc2cccc(Cl)c2)nc(-c2ccccc2CO)n1` [Compound 45, (2-(4-Amino-6-((3-chlorobenzyl)amino)-1,3,5-triazin-2-yl)-phenyl)methanol]: the Δ came out at 0.59.
`Nc1nc(NCc2ccccc2C(F)(F)F)nc(-c2ccccc2CO)n1` [Compound 47, (2-(4-Amino-6-((2-(trifluoromethyl)benzyl)amino)-1,3,5-triazin-2-yl)phenyl)methanol] had a Δ of 0.65.
The same measure, in the same setting: to `Nc1nc(NCc2cccc(C(F)(F)F)c2)nc(-c2ccccc2CO)n1` [Compound 48, (2-(4-Amino-6-((3-(trifluoromethyl)benzyl)amino)-1,3,5-triazin-2-yl)phenyl)methanol] belongs 0.76; to `Nc1nc(NCc2ccc(C(F)(F)F)cc2)nc(-c2ccccc2CO)n1` [Compound 49, (2-(4-Amino-6-((4-(trifluoromethyl)benzyl)amino)-1,3,5-triazin-2-yl)phenyl)methanol], 0.79; to `Cc1ccccc1CNc1nc(N)nc(-c2ccccc2CO)n1` [Compound 50, (2-(4-Amino-6-((2-methylbenzyl)amino)-1,3,5-triazin-2-yl)-phenyl)methanol], 0.26.
On the same count and under the same terms, the value for `Cc1cccc(CNc2nc(N)nc(-c3ccccc3CO)n2)c1` [Compound 51, (2-(4-Amino-6-((3-methylbenzyl)amino)-1,3,5-triazin-2-yl)-phenyl)methanol] was 0.26.
On the same count and under the same terms, the value for `Cc1ccc(CNc2nc(N)nc(-c3ccccc3CO)n2)cc1` [Compound 52, (2-(4-Amino-6-((4-methylbenzyl)amino)-1,3,5-triazin-2-yl)-phenyl)methanol] was 0.29.

Still in this experiment, the particulars now being: efficacy cooperativity; human GPR68, HEK293T, Gs-cAMP; mean ± SEM.
As to `Nc1cc(-c2ccccc2CO)nc(NCc2ccccc2)n1` [Compound 10, (2-(6-Amino-2-(benzylamino)pyrimidin-4-yl)phenyl)methanol], the “Log (β)” value was “Weak PAM”.
Same read-out and setting: the value for `Nc1nc(NCc2ccccc2)nc(-c2ccccc2)n1` [Compound 13, N^2-Benzyl-6-phenyl-1,3,5-triazine-2,4-diamine] was “Inactive”; that for `Cc1ccccc1-c1nc(N)nc(NCc2ccccc2)n1` [Compound 14, N^2-Benzyl-6-(o-tolyl)-1,3,5-triazine-2,4-diamine] was “Weak PAM”; that for `CC(=O)c1ccccc1-c1nc(N)nc(NCc2ccccc2)n1` [Compound 15, 1-(2-(4-Amino-6-(benzylamino)-1,3,5-triazin-2-yl)phenyl)ethan-1-one] was “Weak PAM”.
On the same count and under the same terms, to `CC(O)c1ccccc1-c1nc(N)nc(NCc2ccccc2)n1` (stereo not shown) [Compound 16, 1-(2-(4-Amino-6-(benzylamino)-1,3,5-triazin-2-yl)phenyl)ethan-1-ol] belongs “Weak PAM”; to `CNCc1ccccc1-c1nc(N)nc(NCc2ccccc2)n1` [Compound 19, N^2-Benzyl-6-(2-((methylamino)methyl)phenyl)-1,3,5-triazine-2,4-diamine], “Weak PAM”.
Take `COc1cccc(CO)c1-c1nc(N)nc(NCc2ccccc2)n1` [Compound 32, (2-(4-Amino-6-(benzylamino)-1,3,5-triazin-2-yl)-3-methoxyphenyl)methanol]: the “Log (β)” value is on record as “Weak PAM”.
